The text below walks through data of ChEMBL document CHEMBL3603810, “Discovery of Potent and Selective RSK Inhibitors as Biological Probes” (J Med Chem, 2015).

For series [1], the target named is Ribosomal protein S6 kinase alpha-3 (Homo sapiens, UniProt P51812).
In series [2] the target is Ribosomal protein S6 kinase alpha-3 (Mus musculus, UniProt P18654). Kind of series: Inhibition of RSK2 in mouse BAF cells expressing activated FGFR assessed as reduction of YB1 phosphorylation at Ser102 by electochemiluminescence assay. Format: cell-based. The method in brief: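 Cellular Ser102-phospho-YB1 ECL immunoassay in mouse BAF cells engineered to express activated FGFR. RIPA lysates are bound overnight at 4 °C to high-bind plates. Plates are blocked 2 h at rt with 10% BSA. Detection uses phospho-Ser102 YB1 antibody (1.3 μg/mL, 2 h rt), then sulfo-tag goat anti-rabbit antibody (0.5 μg/mL, 2 h rt), then MSD read buffer.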

Series [3] has as its target Serine/threonine-protein kinase PLK1 (Homo sapiens) (UniProt P53350). Kind of series: Binding affinity to DNA-tagged PLK (unknown origin) at 10 uM by qPCR analysis. The method in brief: (§1)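 Competitive binding panel (KinomeScan) run at 10 μM test concentration, 96 kinases in the panel, or 442 in the expanded panel. Results are reported as […], where smaller values mean stronger binding.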
(Quantitative PCR measures a nucleic acid by following its amplification.)

In series [4] the target is Ribosomal protein S6 kinase alpha-1 (Homo sapiens) (UniProt Q15418). Kind of series: Binding affinity to DNA-tagged RSK1 N-terminal kinase domain (unknown origin) assessed as level of protein captured on solid support at 10 uM by qPCR analysis relative to control. Summed up: as §1
In series [5] the target is Ribosomal protein S6 kinase alpha-2 (Homo sapiens) (UniProt Q15349). Kind of series: Binding affinity to DNA-tagged RSK3 N-terminal kinase domain (unknown origin) assessed as level of protein captured on solid support at 10 uM by qPCR analysis relative to control. The method in brief:
as §1

In series [6] the target is Ribosomal protein S6 kinase alpha-6 (Homo sapiens) (UniProt Q9UK32). Kind of series: Binding affinity to DNA-tagged RSK4 N-terminal kinase domain (unknown origin) assessed as level of protein captured on solid support at 10 uM by qPCR analysis relative to control. Summed up: as §1
A short description of series [7]: Plasma half life in iv dosed Sprague-Dawley rat. Format: ADME, organism-based. Summed up: (§2)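 Single-dose plasma pharmacokinetics in male Sprague-Dawley rats following intravenous administration.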
Series [8] can be described thus: Volume of distribution at steady state in iv dosed Sprague-Dawley rat. The class given is ADME, organism-based. Conditions: in vivo, read-out: Vdss. The method in brief:
as §2

Series [9] can be described thus: Clearance in iv dosed Sprague-Dawley rat. The class given is ADME, organism-based. Conditions: in vivo. The method in brief: as §2
The nature of series [10]: Clearance in rat liver microsomes. The class given is ADME. Conditions: read-out: CLH.
For series [11], the system named is Caco-2. Kind of series: Permeability across human Caco2 cells. Format: ADME, cell-based. In general terms: Passage across Caco-2 layers is used to estimate intestinal permeability.

Activity calls are given as the source filed them. The calls are words filed in the database; no cut-off is given here.

Ribosomal protein S6 kinase alpha-3 (Mus musculus, UniProt P18654), sequence (P18654 whole entry): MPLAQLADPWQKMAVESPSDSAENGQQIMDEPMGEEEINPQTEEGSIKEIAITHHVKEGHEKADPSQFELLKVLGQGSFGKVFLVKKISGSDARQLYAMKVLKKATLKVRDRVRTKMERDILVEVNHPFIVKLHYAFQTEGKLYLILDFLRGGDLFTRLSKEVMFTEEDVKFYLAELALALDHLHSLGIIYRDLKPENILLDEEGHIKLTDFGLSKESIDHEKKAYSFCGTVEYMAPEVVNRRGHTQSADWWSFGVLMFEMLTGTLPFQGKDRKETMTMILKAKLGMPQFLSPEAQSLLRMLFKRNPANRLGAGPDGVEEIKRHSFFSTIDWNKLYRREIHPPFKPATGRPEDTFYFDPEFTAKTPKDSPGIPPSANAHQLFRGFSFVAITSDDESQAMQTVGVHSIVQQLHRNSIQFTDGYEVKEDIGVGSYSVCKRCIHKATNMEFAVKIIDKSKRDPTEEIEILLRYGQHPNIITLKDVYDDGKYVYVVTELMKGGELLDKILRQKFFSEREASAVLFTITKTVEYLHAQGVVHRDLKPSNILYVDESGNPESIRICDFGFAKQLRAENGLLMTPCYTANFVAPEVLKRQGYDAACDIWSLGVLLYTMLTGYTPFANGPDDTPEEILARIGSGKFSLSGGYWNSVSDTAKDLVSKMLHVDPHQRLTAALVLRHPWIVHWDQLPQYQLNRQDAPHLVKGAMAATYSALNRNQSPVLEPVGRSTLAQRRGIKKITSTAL
Ribosomal protein S6 kinase alpha-3 (Homo sapiens, UniProt P51812), sequence (P51812 whole entry): as the sequence (P18654 whole entry) above, with G45V counted along it
Serine/threonine-protein kinase PLK1 (Homo sapiens), sequence (P53350 whole entry): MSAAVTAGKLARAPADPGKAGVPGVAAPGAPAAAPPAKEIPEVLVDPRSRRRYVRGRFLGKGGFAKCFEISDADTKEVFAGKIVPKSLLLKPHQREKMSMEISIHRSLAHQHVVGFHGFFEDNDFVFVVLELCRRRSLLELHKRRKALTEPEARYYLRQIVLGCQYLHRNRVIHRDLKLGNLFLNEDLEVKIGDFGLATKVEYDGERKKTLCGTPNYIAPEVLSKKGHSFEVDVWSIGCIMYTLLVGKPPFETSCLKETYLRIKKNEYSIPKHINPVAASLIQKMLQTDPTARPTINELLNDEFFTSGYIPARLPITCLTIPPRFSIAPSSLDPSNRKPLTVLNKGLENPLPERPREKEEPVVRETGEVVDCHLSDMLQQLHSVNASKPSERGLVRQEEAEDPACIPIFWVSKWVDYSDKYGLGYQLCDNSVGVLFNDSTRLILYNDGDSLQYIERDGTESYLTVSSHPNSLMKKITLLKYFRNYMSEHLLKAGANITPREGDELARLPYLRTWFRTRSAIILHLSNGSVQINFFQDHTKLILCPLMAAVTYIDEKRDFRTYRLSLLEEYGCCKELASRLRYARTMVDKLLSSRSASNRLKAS
Ribosomal protein S6 kinase alpha-1 (Homo sapiens), sequence (Q15418 whole entry, the tested form may be a part): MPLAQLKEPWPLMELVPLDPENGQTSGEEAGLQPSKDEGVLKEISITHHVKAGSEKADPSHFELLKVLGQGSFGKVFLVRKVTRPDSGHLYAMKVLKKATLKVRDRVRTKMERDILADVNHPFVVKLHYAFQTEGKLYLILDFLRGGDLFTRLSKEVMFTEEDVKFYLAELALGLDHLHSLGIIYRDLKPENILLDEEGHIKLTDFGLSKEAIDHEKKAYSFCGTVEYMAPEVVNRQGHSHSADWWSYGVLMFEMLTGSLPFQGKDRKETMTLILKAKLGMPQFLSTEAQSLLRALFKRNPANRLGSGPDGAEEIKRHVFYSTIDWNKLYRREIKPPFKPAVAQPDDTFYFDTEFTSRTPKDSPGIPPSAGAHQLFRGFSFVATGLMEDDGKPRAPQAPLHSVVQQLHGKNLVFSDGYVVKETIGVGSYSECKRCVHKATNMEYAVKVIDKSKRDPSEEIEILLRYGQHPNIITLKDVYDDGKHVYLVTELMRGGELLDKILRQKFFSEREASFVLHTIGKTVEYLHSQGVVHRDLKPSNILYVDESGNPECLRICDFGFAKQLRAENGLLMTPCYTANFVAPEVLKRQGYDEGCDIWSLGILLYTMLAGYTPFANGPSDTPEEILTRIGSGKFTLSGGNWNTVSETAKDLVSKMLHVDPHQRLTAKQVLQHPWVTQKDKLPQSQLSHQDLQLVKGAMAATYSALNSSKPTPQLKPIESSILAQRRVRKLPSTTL
Ribosomal protein S6 kinase alpha-2 (Homo sapiens), sequence (Q15349 whole entry, the tested form may be a part): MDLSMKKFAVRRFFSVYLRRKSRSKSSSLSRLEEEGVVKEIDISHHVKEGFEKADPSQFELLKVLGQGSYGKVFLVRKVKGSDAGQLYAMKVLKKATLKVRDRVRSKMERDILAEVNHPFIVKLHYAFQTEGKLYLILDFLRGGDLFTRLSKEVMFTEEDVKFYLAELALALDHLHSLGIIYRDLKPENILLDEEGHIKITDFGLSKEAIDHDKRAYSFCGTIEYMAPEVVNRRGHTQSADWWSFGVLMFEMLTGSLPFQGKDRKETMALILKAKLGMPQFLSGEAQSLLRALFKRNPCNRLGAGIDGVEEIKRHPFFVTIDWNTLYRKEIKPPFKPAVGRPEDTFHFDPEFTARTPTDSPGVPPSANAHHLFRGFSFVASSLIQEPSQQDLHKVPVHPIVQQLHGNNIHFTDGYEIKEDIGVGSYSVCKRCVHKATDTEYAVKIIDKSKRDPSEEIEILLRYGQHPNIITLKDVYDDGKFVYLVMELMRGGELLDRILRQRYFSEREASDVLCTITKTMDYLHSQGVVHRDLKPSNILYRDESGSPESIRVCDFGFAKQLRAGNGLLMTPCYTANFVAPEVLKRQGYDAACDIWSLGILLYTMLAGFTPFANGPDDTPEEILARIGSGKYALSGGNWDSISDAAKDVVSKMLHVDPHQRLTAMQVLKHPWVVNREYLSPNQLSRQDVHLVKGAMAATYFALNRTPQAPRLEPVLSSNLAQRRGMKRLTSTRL
Ribosomal protein S6 kinase alpha-6 (Homo sapiens), sequence (Q9UK32 whole entry, the tested form may be a part): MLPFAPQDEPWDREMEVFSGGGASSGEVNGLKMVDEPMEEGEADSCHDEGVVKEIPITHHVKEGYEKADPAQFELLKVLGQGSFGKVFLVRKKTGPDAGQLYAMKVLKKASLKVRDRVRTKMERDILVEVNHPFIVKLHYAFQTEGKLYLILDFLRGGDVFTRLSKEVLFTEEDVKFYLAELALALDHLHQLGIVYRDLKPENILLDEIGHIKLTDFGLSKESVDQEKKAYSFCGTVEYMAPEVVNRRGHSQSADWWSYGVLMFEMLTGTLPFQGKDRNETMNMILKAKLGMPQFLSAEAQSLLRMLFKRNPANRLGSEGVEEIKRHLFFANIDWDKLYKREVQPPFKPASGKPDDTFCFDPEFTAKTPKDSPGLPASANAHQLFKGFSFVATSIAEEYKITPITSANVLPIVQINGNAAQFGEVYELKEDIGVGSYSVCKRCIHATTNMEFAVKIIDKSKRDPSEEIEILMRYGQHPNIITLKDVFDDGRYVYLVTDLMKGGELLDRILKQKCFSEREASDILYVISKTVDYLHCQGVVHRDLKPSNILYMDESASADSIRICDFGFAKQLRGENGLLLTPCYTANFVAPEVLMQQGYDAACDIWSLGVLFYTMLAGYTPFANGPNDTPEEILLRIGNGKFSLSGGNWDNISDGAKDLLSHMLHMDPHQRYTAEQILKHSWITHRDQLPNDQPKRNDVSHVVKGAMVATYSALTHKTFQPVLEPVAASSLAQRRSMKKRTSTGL

For the compound `CNc1cc(-c2ccc(N3CCN(C)CC3)cc2)c(-c2cc(F)c(O)c(F)c2)cn1`, in series [1], the IC50 was 14 nM. In addition, the concentration giving a half-maximal response (EC50) in series [2] is 580 nM.

The compound `Oc1ccc(-c2ccncc2-c2cc(F)c(O)c(F)c2)cc1` returned an IC50 in [1] of 50 nM. Further, in series [2], the 50% effective concentration (EC50) is 6400 nM.

In the case of `COc1cccc(-c2ccncc2-c2cc(F)c(O)c(F)c2)c1`, half-maximal inhibition in [1] (IC50) required 46 nM. For the same compound, the EC50 in series [2] was 5600 nM.

Turning to `CC(C)CCN1c2nc(Nc3cc(F)c(O)c(F)c3)ncc2N(C)C(=O)[C@H]1C`, the EC50 in series [2] came out at 500 nM. In [3], the result was Active.

In the case of `Oc1c(F)cc(-c2cnccc2-c2ccc(N3CCNCC3)cc2)cc1F`, the IC50 in series [1] came out at 6 nM. Besides, the EC50 in series [2] turned out to be 140 nM.

On to `CC(C)Nc1ncc(-c2cc(F)c(O)c(F)c2)c(-c2ccc(N3CCN(C)CC3)cc2)n1`, for which the half-maximal inhibitory concentration (IC50) in series [1] worked out at 20 nM. Also, in [2], the EC50 amounted to 610 nM.

As to `Oc1c(F)cc(-c2cnccc2-c2cccc(-c3cn[nH]c3)c2)cc1F`, in [1], half-maximal inhibition (IC50) was put at 5 nM. In addition, the concentration for a half-maximal effect (EC50) in [2] was determined as 1100 nM.

Consider `Oc1c(Cl)cc(-c2cnccc2-c2ccc(F)cc2)cc1Cl`, for which the IC50 in [1] was 4800 nM. Moreover, the EC50 in [2] was above 20000 nM.

In series [1], `COc1ccc(-c2ccncc2-c2cc(F)c(O)c(F)c2)cc1` showed an IC50 of 8 nM. Besides, the EC50 in series [2] was found to be 1100 nM.

Turning to `Oc1c(F)cc(-c2cnccc2-c2ccc(N3CCOCC3)cc2)cc1F`, in series [1], the IC50 came to 4 nM. The Activity came to 0% in series [4], 0.05% in series [5] and 0% in [6]. The EC50 in [2] came out at 210 nM. For the same compound, the outcome in series [3] was inactive.

As for `Oc1ccc(-c2[nH]ncc2-c2ccccc2)cc1`, the midpoint of inhibition in [1], the IC50, lay at 150 nM. The EC50 in series [2] was above 20000 nM.

In series [1], `CNc1ncc(-c2cc(F)c(O)c(F)c2)c(-c2ccc(C)cc2)n1` registered an IC50 of 13 nM. Besides, the EC50 in series [2] worked out at 690 nM.

Take `Cc1ccc(Nc2cc(-c3ccc(N4CCN(C)CC4)cc3)c(-c3cc(F)c(O)c(F)c3)cn2)cc1`: inhibition in series [1] was half-maximal at 6 nM (IC50). Also, the EC50 in series [2] is 690 nM.

Turning to `Cc1ccc(-c2nc(N)ncc2-c2cc(F)c(O)c(F)c2)cc1`, half-maximal inhibition in series [1] (IC50) was put at 10 nM. In addition, the EC50 in series [2] stood at 360 nM.

`COc1ccc(-c2ccncc2-c2cc(F)c(O)c(F)c2)cn1`: the IC50 in series [1] was 80 nM. The EC50 in [2] came to 5300 nM.

With `CN1CCN(c2ccc(-c3ccncc3-c3cc(F)c(O)c(F)c3)cc2)CC1`, 5 nM corresponded to half-maximal inhibition in [1] (IC50). In [2], the EC50 is 340 nM. Further, in series [7], the half-life is 13 min. Besides, the Vd in series [8] came out at 1.6 L/kg. For the same compound, in [9], the clearance turned out to be 166 mL/min/kg. In addition, the microsomal CLint in [10] came out at 170 µL/min/mg.

Take `Oc1c(F)cc(-c2cnccc2C2CCNCC2)cc1F`: 2100 nM corresponded to half-maximal inhibition in series [1] (IC50). In addition, the EC50 in series [2] is above 20000 nM.

The compound `NCCOc1cccc(-c2ccncc2-c2cc(F)c(O)c(F)c2)c1` returned an IC50 in series [1] of 4 nM. Besides, in series [2], the EC50 came out at 490 nM.

`Oc1c(F)cc(-c2cnccc2C2CCOCC2)cc1F` registered an IC50 in series [1] of 130 nM. Also, the EC50 in series [2] stood at 2200 nM.

As for `Oc1ccc(-c2cn[nH]c2-c2ccccc2)cc1`, the IC50 in series [1] was 2500 nM. The EC50 in [2] is above 20000 nM.

In [1], `CNC(=O)c1ccc(-c2ccncc2-c2cc(F)c(O)c(F)c2)cc1` registered a half-inhibitory concentration (IC50) of 20 nM. For the same compound, the EC50 in series [2] amounted to 2100 nM.

As for `Cc1cccc(-c2ccncc2-c2cc(F)c(O)c(F)c2)c1`, the IC50 in [1] was 32 nM. Also, in [2], the EC50 stood at 4100 nM.

`Oc1c(F)cc(-c2cnccc2-c2ccc(F)cc2)cc1F` registered an IC50 in series [1] of 94 nM. The EC50 in series [2] worked out at 10400 nM.

In [1], `Oc1ccc(-c2ccncc2-c2ccc(O)cc2)cc1` gave an IC50 of 180 nM. The permeability result in series [11] is on record as “permeable”. The EC50 in series [2] came out at 9300 nM.

For the compound `Nc1n[nH]c(-c2ccc(O)cc2)c1-c1ccccc1`, half-maximal inhibition in series [1] (IC50) required 53 nM. Also, the EC50 in [2] was 3200 nM.

Take `CC(C)CNc1cc(-c2ccc(N3CCN(C)CC3)cc2)c(-c2cc(F)c(O)c(F)c2)cn1`: half-maximal inhibition in [1] (IC50) was put at 22 nM. Also, the concentration giving a half-maximal response (EC50) in [2] amounted to 2500 nM.

For `Cc1ccc(-c2nc(NC(C)C)ncc2-c2cc(F)c(O)c(F)c2)cc1`, inhibition in series [1] was half-maximal at 23 nM (IC50). The EC50 in series [2] stood at 1500 nM.

`Oc1c(F)cc(-c2cnccc2-c2cccc(N3CCOCC3)c2)cc1F` showed an IC50 in series [1] of 18 nM. Besides, in series [2], the EC50 worked out at 2300 nM.

In series [1], `CN1CCN(c2ccc(-c3cc(N)ncc3-c3cc(F)c(O)c(F)c3)cc2)CC1` displayed an IC50 of 6 nM. In addition, the EC50 in [2] worked out at 440 nM.

Consider `CC(C)c1ccncc1-c1cc(F)c(O)c(F)c1`, for which inhibition in [1] was half-maximal at 780 nM (IC50). The EC50 in series [2] is above 20000 nM.

Take `CN1CCN(c2cccc(-c3ccncc3-c3cc(F)c(O)c(F)c3)c2)CC1`: in series [1], the midpoint of inhibition, the IC50, lay at 4 nM. Moreover, the EC50 in series [2] is 1100 nM.

In series [1], `Oc1c(F)cc(-c2cnccc2-c2ccccc2)cc1F` registered a half-maximal inhibitory concentration (IC50) of 60 nM. Further, the EC50 in [2] is 4200 nM.

For the compound `Cc1ccc(-c2ccncc2-c2cc(F)c(O)c(F)c2)cc1`, in series [1], the IC50 was determined as 7 nM. Moreover, in series [2], the EC50 is 1600 nM.

`Oc1ccc(-c2cn[nH]c2-c2cc(F)c(O)c(F)c2)cc1`: in [1], the IC50 is 6 nM. Also, the EC50 in series [2] stood at 1400 nM.

The compound `Oc1ccc(-c2cn[nH]c2-c2ccc(O)cc2)cc1` returned an IC50 in [1] of 24 nM. Besides, the permeability result in series [11] is on record as “permeable”. For the same compound, in series [2], the EC50 is 2800 nM.

Broadly, the IC50 is the midpoint of a concentration-inhibition curve. Read a low IC50 as greater potency in that assay. A word on the EC50: it is the concentration needed to bring the measured effect to its halfway point. As a reminder, the half-life is how long it takes for the measured level to halve. A higher half-life goes with slow loss. By clearance is commonly meant the rate of elimination divided by the concentration.
